We go through 22 molecules from ChEMBL document CHEMBL5223075, “Discovery of thienothiazolocarboxamide analogues as novel anti-tubercular agent” (Bioorg Med Chem, 2020).

Values after ≈ are worked out from the molar mass of the structure shown.

The test system of data set [1] is Mycobacterium tuberculosis. As to the kind of experiment: Antitubercular activity against Mycobacterium tuberculosis H37Rv ATCC 27294 expressing the green fluorescence protein assessed as inhibition of bacterial growth by measuring GFP fluorescence incubated for 5 days by fluorescence based plate reader analysis. Type of data set: functional, organism-based. The conditions noted are these: H37Rv ATCC 27294, 120 h. The method in brief: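 H37Rv-GFP was grown 14 days in 7H9/OADC/Tween/glycerol/hygromycin, washed, and seeded at ~3×10^6 CFU/mL. Compounds were given as 10-point 2-fold series starting at 20 or 1 µM, in 1% DMSO final. Plates ran 5 days at 37°C, 5% CO2, with rifampicin 1 µg/mL as positive control. GFP fluorescence was read and IC50 taken from a 4-parameter sigmoid fit.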

For data set [2], the system named is Mycobacterium tuberculosis. Put plainly: Antitubercular activity against Mycobacterium tuberculosis H37Rv ATCC 27294 expressing the green fluorescence protein infected in mouse RAW264.7 cells assessed as inhibition of bacterial growth pre-infected with cell followed by compound addition and measured after 5 days by Hoechst 33342 staining based analysis. It is filed as functional, organism-based. The conditions noted are these: H37Rv ATCC 27294, RAW264.7, 120 h. A digest of the protocol:
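RAW 264.7 cells, passages 2-9, were infected with washed H37Rv-GFP at MOI 20 for 2 h at 37°C with shaking. Cells were washed and plated at 20,000/well over 2-fold compound dilutions for 5 days. Nuclei were stained with 5 µM Hoechst (final) and 3 fields/well imaged. Four parameters (cell count, bacterial area, area per infected cell, infected-cell ratio) were each fitted by 4-parameter sigmoid, and the IC50s averaged.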

The nature of data set [3]: Metabolic stability in human liver microsome assessed as phase I mediated metabolite formation by measuring half-life. The note with it: microsomes. It is filed as ADME.
A short description of data set [4]: Metabolic stability in mouse liver microsome assessed as phase I mediated metabolite formation by measuring half-life. It is filed as ADME. The conditions noted are these: microsomes.
The nature of data set [5]: Solubility of the compound at pH 7.4. Type of data set: physicochemical. The note with it: buffer.
The nature of data set [6]: Solubility of the compound at pH 2.1. The note with it: buffer. It is filed as physicochemical.

For the molecule `O=C(Nc1ccc(O)cc1)c1cc2sc(N3CCCCC3)nc2s1`, the values for the IC50 in data set [1] and in data set [2] were 4.8 µM and 2.75 µM, respectively.

In the case of `O=C(Nc1ccc(Cl)cc1)c1cc2sc(N3CCCCC3)nc2s1`, the figures for the IC50 in data set [1] and in data set [2] were 1.1 µM and 0.11 µM, respectively.

As to `COc1ccc(N(C)C(=O)c2cc3sc(N4CCCCC4)nc3s2)cc1`, the IC50 in data set [1] and in data set [2] was more than 20 µM throughout.

For `COc1ccc(NC(=O)c2cc3sc(N4CCNCC4)nc3s2)cc1`, the figures for the IC50 in data set [1] and in data set [2] were 13.7 µM and 2.1 µM, respectively.

On to `COc1ccc(NC(=O)c2cc3sc(N4CCC(F)(F)CC4)nc3s2)cc1`, for which the values for the IC50 in data set [1] and in data set [2] were 1.1 µM and 0.33 µM, respectively.

For the molecule `COc1ccc(NCc2cc3sc(N4CCCCC4)nc3s2)cc1`, the IC50 in data set [1] and in data set [2] was more than 20 µM throughout.

`COc1ccc(NC(=O)c2cc3sc(N4CCOCC4)nc3s2)cc1`: the IC50 stood at 1.1 µM in data set [1] and 0.21 µM in data set [2]. Moreover, the t1/2 is on record as 57.6 min in data set [3] and more than 60 min in data set [4].

Consider `O=C(Nc1ccc(-c2ccc(C(F)(F)F)cn2)cc1)c1cc2sc(NCCN3CCOCC3)nc2s1`, for which the IC50 in data set [1] came out at 4.5 µM; in data set [2], 0.21 µM. Moreover, the solubility in data set [5] worked out at 9.8 µg/mL (≈ 18.4 µM); in data set [6], 44.3 µg/mL (≈ 83 µM).

As to `COc1ccc(CNC(=O)c2cc3sc(N4CCCCC4)nc3s2)cc1`, the IC50 in data set [1] and in data set [2] was more than 20 µM each time.

In the case of `COc1ccc(NC(=O)c2cc3sc(N(C)C)nc3s2)cc1`, the IC50 turned out to be 1.6 µM in data set [1] and 0.27 µM in data set [2].

As for `Cc1nc2cc(NC(=O)c3cc4sc(N(C)CCCO)nc4s3)ccc2o1`, the IC50 came out at 1 µM in data set [1] and 0.7 µM in data set [2].

With `COc1ccc(NC(=O)c2cc3sc(N4CCCCC4)nc3s2)cc1`, the results for the IC50 in data set [1] and in data set [2] were 0.83 µM and 0.17 µM, respectively.

Turning to `COc1ccc(C(=O)Nc2cc3sc(N4CCCCC4)nc3s2)cc1`, the IC50 in data set [1] and in data set [2] was more than 20 µM each time.

On to `Cc1nc2cc(NC(=O)c3cc4sc(N5CCC(CO)CC5)nc4s3)ccc2o1`, for which the concentration for half-maximal inhibition (IC50) in data set [1] was 0.5 µM; in data set [2], 0.23 µM.

Regarding `O=C(Nc1ccc(-c2ccc(F)cc2)cn1)c1cc2sc(NCCN3CCOCC3)nc2s1`, the IC50 in data set [1] came out at 4.7 µM; in data set [2], 0.36 µM. The solubility in data set [5] is 0.56 µg/mL (≈ 1.16 µM); in data set [6], 44.2 µg/mL (≈ 91.4 µM).

`COc1ccc(NC(=O)c2cc3sc(N4CCN(C)CC4)nc3s2)cc1`: the IC50 stood at 1.3 µM in data set [1] and 0.11 µM in data set [2].

In the case of `O=C(Nc1ccc(-c2ccc(F)cc2)nc1)c1cc2sc(NCCN3CCOCC3)nc2s1`, the IC50 in data set [1] amounted to 4.6 µM; in data set [2], 0.37 µM. Moreover, the solubility in data set [5] is 0.57 µg/mL (≈ 1.18 µM); in data set [6] it was more than 50 µg/mL.

As to `Cc1nc2cc(NC(=O)c3cc4sc(N5CC(C)OC(C)C5)nc4s3)ccc2o1` (stereo unspecified), the IC50 in data set [1] worked out at 1.1 µM; in data set [2], 0.25 µM.

In the case of `CO[C@H]1/C=C/O[C@@]2(C)Oc3c(C)c(O)c4c(O)c(c(/C=N/N5CCN(C)CC5)c(O)c4c3C2=O)NC(=O)/C(C)=C\C=C\[C@H](C)[C@H](O)[C@@H](C)[C@@H](O)[C@@H](C)[C@H](OC(C)=O)[C@@H]1C` [RIFAMPIN], the IC50 amounted to 0.01 µM in data set [1] and 0.06 µM in data set [2].

In the case of `COc1cc(NC(=O)c2cc3sc(N4CCCCC4)nc3s2)cc(OC)c1`, the IC50 in data set [1] and in data set [2] was more than 20 µM in each case. Also, the t1/2 in data set [3] was found to be 24.5 min; in data set [4], 33.6 min.

Take `NNC(=O)c1ccncc1` [ISONIAZID]: the IC50 in data set [1] was 0.4 µM; in data set [2] it was 0.35 µM.

On to `O=C(Nc1ccc(-c2ccc(Cl)cn2)cc1)c1cc2sc(NCCN3CCOCC3)nc2s1`, for which the IC50 in data set [1] turned out to be 3.2 µM; in data set [2] it was 0.21 µM. The solubility in data set [5] came to 0.2 µg/mL (≈ 0.4 µM); in data set [6], 43.4 µg/mL (≈ 86.8 µM).
